Screening results deposited in PubChem BioAssay by Broad Institute.
Sampled rows, rich in hits. Any-hit rate of the full collection: about 3.6%.
Beta cell apopt: beta cell apoptosis inhibition. INS-1E cytokine-induced death, ATP luminescence, 48 h; percent of positive-control rescue, neutral wells zero. protection from apoptosis, % (concentration not given with the values). 0.8% of 300,000 active. AID 435005;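 active means Every replicate reaches about 75%, or at least half do and their mean reaches it too, limit read from the data; inconclusive means At least half of replicates reach the limit but their mean does not; inactive means Under half of replicates reach the limit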;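 further: 0% = cytokine-treated negative control wells and 100% = positive control rescue; higher means more ATP so stronger rescue from cytokine killing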
CSC inhib: cancer stem cell inhibition | cancer stem cell-like cells viability, luminescence | AID 2717 | inhibition, % at 7.5 µM | 1.1% of 300,000 active; in the data active means inhibition above about 75%; inconclusive means no clear call, values can overlap the other calls; tested in HMLE shEcad cells
T cruzi inh: blocks replication of Trypanosoma cruzi; inhibition, % (test concentration not listed); AID 1885; 1.4% of 300,000 active; T. cruzi beta-gal in NIH3T3, luminescence, 90 h;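 active means mean inhibition across valid replicates above about 55%, limit read from the data; inconclusive means mean below that limit but half or more replicates reach it; inactive means mean below it, under half of replicates reach it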;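 further: signal also drops with host cell toxicity which is not excluded here; 0% = plate median of DMSO wells and 100% = zero luminescence signal; higher percent means less beta-gal luminescence so fewer parasites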
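System: NIH/3T3 fibroblasts plus reporter T. cruzi. Medium: DMEM plus 2% FBS. Probe or stimulus: 5000 reporter trypomastigotes per well. Compound: single 50 nL compound addition per well in DMSO. Incubation: co-culture of at least 90 h after 3 h attachment. Detection: GalScreen β-gal luminescence, detergent lysis, 60 min. Evaluation: parasite load inhibition, %.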
HIF activator: HIF pathway transcriptional activation | U2OS HRE-luciferase reporter, luminescence; normalized: DMSO 0%, desferrioxamine 100% | activation, % at 7.5 µM (by protocol) | 0.32% of 300,000 active | AID 1910;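 active means mean activation of at least 10% of the iron chelator positive control signal, with at least half of replicates also reaching 10%; inconclusive means mean and replicate majority disagree about reaching 10%; inactive means mean and most replicates under 10%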
PfHsp90 set2: inhibits growth of yeast expressing Plasmodium falciparum Hsp90; S. cerevisiae expressing PfHsp90, BacTiter-Glo ATP, 48 h; yeast lacking PDR1 and PDR3 efflux regulators; inhibition, % at 9.4 µM; 0.32% of 310,000 active;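 active means every replicate shows inhibition above about 80%, whatever the replicate mean, limit read from the data; inconclusive means mean inhibition reaches the set limit but some replicate falls short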;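 further: 0% = DMSO neutral controls and 100% = 20 µM radicicol positive controls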
SKKanGAS inh: SKKanGAS growth inhibition; 1.3% of 300,000 active; S. pyogenes SKKanGAS, kanamycin growth, BacTiter-Glo, 6 h; inhibition, % at 7.5 µM;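 active means mean replicate score, as percent of positive control median, at least 50; inconclusive means mean below 50 but one replicate at or above 50; inactive means mean and every replicate below 50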;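 further: strain carries kanamycin resistance gene driven by streptokinase promoter and grows in 40 µg/ml kanamycin; loss of luminescence reflects streptokinase promoter inhibition or plain growth inhibition; 0% = median of DMSO wells and 100% = positive control at its reference dose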
* = called active by the depositor; ? = inconclusive; · = not tested or not shown.

SMILES	Beta cell apopt	CSC inhib	T cruzi inh	HIF activator	PfHsp90 set2	SKKanGAS inh
Cc1cnc(C(=O)Nc2cccc3cccnc23)cn1	·	·	65.7*	-1.1	·	-5.6
CSc1ccccc1OCc1cc(C(=O)N2CCNC(=O)C2)no1	·	0.2	-13.8	0.8	14.0	35.8
CCOC(=O)c1ccc(Nc2cc(C)nc(-c3ccccc3)n2)cc1	7.2	97.1*	27.1	-19.2	3.2	-0.2
COc1ccc(/C=C2\SC(=S)N(CCC(=O)Nc3ccc(C(=O)O)cc3)C2=O)cc1OC	-5.9	7.1	-1.9	0.0	-6.2	19.9
Cc1ccc(S(=O)(=O)c2nc(S(C)(=O)=O)sc2N2CCCCC2C)cc1 (stereo not drawn)	0.5	-7.2	9.2	-1.4	-79.6	4.2
Cc1cc([N+](=O)[O-])ccc1-c1ccc(C2Nc3ccccc3C(=O)N2O)o1 (stereo not drawn)	69.8	131.2*	38.6	0.1	?	-4.1
CN1c2ccccc2C(C)(C)[C@]12C=Cc1cc(O)ccc1O2	47.4	-11.1	34.3	1.8	-23.9	7.2
C=CCN(CC=C)CC(O)Cn1c2ccccc2c2ccccc21 (stereo not drawn)	?	15.3	11.2	·	5.7	-10.7
C[C@H](NC(=O)c1nc[nH]c1C(=O)N1CCN(c2ccccc2)CC1)c1ccccc1	-3.5	3.8	·	·	27.9	·
CCC(O)(Cc1ccccn1)Cc1ccccn1	·	·	·	·	16.6	·
Cc1ccccc1CN(C)CC(=O)Nc1ccccc1-c1ccccc1	-1.9	59.9	19.0	-0.4	8.3	53.4*
COc1ccc(NC(=O)CCNC(=O)c2ccco2)c(OC)c1	-5.0	-9.3	-9.4	-1.3	-5.1	-2.8
COc1cc(/C=N/NC(=O)c2ccc(CN(C)S(=O)(=O)c3ccc(C)cc3)cc2)ccc1O	7.8	78.3*	2.3	0.4	-33.3	2.3
COc1ccc(OCC(=O)NC(=S)Nc2ccc(N3CCOCC3)c(Cl)c2)cc1	·	-10.3	-7.6	-0.1	·	68.0*
CC1(c2nnc(-c3cccc(Cl)c3)o2)CC(c2cccc([N+](=O)[O-])c2)=NO1 (stereo not drawn)	-0.1	2.8	6.4	-0.1	-16.2	5.1
COc1ccc(C(=O)NC(=S)NNC(=O)c2cnccn2)cc1OC	81.7*	38.3	-5.1	-0.2	-250.1	17.5
CN(C)c1ccc(-c2cc(O)c3ncccc3c2)cc1	87.7*	114.5*	·	·	101.2*	·
COc1cc(C(=O)N/N=C(\c2ccccc2)c2ccccn2)cc(OC)c1OC	86.0*	36.4	55.0*	64.3*	-13.0	23.2
Cc1cccc(NC(=S)N/N=C/c2ccc([N+](=O)[O-])s2)c1	102.5*	125.5*	51.9	0.6	100.1*	101.1*
Cc1onc(-c2ccccc2Cl)c1C(=O)NCc1ccc(F)cc1	·	5.5	-17.3	0.0	6.5	13.9
C/C(=N\N1CCN(C2c3ccccc3-c3ccccc32)CC1)c1cccnc1	-2.9	-10.1	6.1	0.1	-9.1	-5.6
CCCn1c(N)c(C(=O)CSc2nnc(C3CC3)n2C2CC2)c(=O)[nH]c1=O	0.4	9.6	·	·	9.4	·
O=C(N/N=C/c1cn(-c2cccs2)nc1-c1ccccc1)c1ccccc1Br	7.0	83.3*	11.5	1.4	-0.1	14.3
CN(c1ccc(F)cc1)S(=O)(=O)c1ccc(Cl)c(C(=O)OCC(=O)NCc2ccco2)c1	-6.9	-3.8	-6.2	-0.5	31.7	-0.5
Cc1ccccc1NC(=S)N(Cc1ccccc1)Cc1cccnc1	-1.5	8.1	21.3	-0.8	·	-2.0
SMILES	Beta cell apopt	CSC inhib	T cruzi inh	HIF activator	PfHsp90 set2	SKKanGAS inh
CCCCC(=O)NC(=S)Nc1cccc(Cl)c1N1CCCCC1	-2.4	·	-11.6	0.1	-42.6	-13.6
CCN(CC)S(=O)(=O)c1cc(C(=O)Nc2cc(S(=O)(=O)N3CCOCC3)ccc2N2CCN(C)CC2)ccc1C	·	·	·	·	6.3	·
CCc1nc2c(cnn2-c2ccc(Cl)cc2)c(=O)n1-c1ccc(OC)cc1	9.2	-11.6	34.1	-45.0	-3.1	51.6*
O=C(c1ccc(Cl)cc1Cl)c1ncc(C(F)(F)F)cc1Cl	-2.4	-16.7	3.9	-0.5	·	-10.9
Cc1ccc(-c2cc(C(=O)N3CCN(c4ccc(O)cc4)CC3)c3ccccc3n2)cc1	-3.3	78.7*	·	·	-10.1	·
COc1ccc(-c2cc(-c3cc(OC)ccc3O)[nH]n2)cc1	4.4	68.8	-12.1	6.2	·	14.8
O=[N+]([O-])c1cc(C(F)(F)F)ccc1NCCc1c[nH]c2ccc(O)cc12	-6.8	70.5	-6.3	-0.4	-27.2	21.4
COc1cc(C)c(Cc2cnc(N)nc2N)cc1OC	-10.0	-15.5	7.2	0.4	·	52.3*
Nc1[nH]n2c(=O)cc(-c3ccccc3)nc2c1N=Nc1ccc2c(c1)OCO2	8.0	68.0	0.0	0.0	·	55.6*
CCCCCCCCCn1c2c(c(=N)c3c1CCC3)CCCC2	·	·	58.5*	-0.5	0.1	3.5
C=C(C)CSc1cc(C)nc2c(-c3ccccc3)c(C)nn12	7.1	37.6	35.8	1.1	6.7	23.1
Cc1ccc2c(CN3CCN(CCO)CC3)cc(=O)oc2c1C	-5.1	-5.1	54.9*	-0.3	15.1	5.3
C/C(Cn1nnc([N+](=O)[O-])n1)=N\NC(=O)c1cccc(Cl)c1	66.9	-6.3	56.9*	·	-40.0	2.1
COC(=O)[C@H](Cc1ccccc1)NC(=O)C1CCN(C(=O)[C@H](C)NS(=O)(=O)c2ccc(C)cc2)CC1	-1.6	-15.7	-5.6	-0.4	-26.1	4.1
CCOC(=O)c1ccc(Nc2nc(C)cc(C)n2)cc1	2.0	20.6	-5.8	0.2	-37.3	2.8
O=C(N/N=C/c1ccc(OC(=O)c2ccc(Br)cc2)cc1)c1ccncc1	-1.9	-5.7	-17.7	0.0	10.2	-2.0
CC(C)CCNC(=O)CN(Cc1ccco1)C(=O)CCC(=O)Nc1nccs1	-4.1	-8.6	-4.5	-0.5	6.2	3.0
CCCNC1=C(N(C(C)=O)c2cccc(F)c2)C(=O)c2ccccc2C1=O	125.5*	101.8*	54.8*	-0.6	-2.1	11.7
Cc1c(C(=O)Nc2ccc(S(=O)(=O)N(C)C3CCN(C)CC3)cc2)oc2c(Cl)cccc12	·	10.9	58.8*	0.3	59.0	-13.6
CCOc1ccc(C(=O)C[n+]2cccc3cc(C)ccc32)cc1	-28.6	-2.9	67.8*	0.3	-7.8	0.7
COc1ccc(NC(=O)CCC(=O)N/N=C/c2ccc([N+](=O)[O-])s2)cc1	30.3	·	50.1	-0.3	116.3*	7.4
CC(C)(C)[C@@H]1COC(=O)[C@H](Cc2ccc(F)cc2)CC/C=C\C[C@@H](CC(=O)N(CCO)Cc2ccccc2)C(=O)N1	-4.6	-16.9	·	·	-15.0	·
CC(C)CN(C(=O)CC1CCCC1)c1c(N)n(Cc2ccccc2)c(=O)[nH]c1=O	-1.7	·	-5.4	-0.2	7.7	7.2
Cc1cc(C)c2nc(NNC(=O)c3ccc(S(=O)(=O)N4CCCC(C)C4)cc3)sc2c1 (stereo not drawn)	107.1*	118.6*	61.3*	26.4*	-29.8	91.9*
